Measured values taken from ChEMBL document CHEMBL3745617 (J Med Chem, 2015).
The source made the active and inactive calls. No cut-off for these calls is given here.

Legend:
[1] = tested on: MV4-11; experiment: Antitumor activity against human MV4-11 cells xenografted in nu/nu mouse assessed as tumor weight at 50 mg/kg/day administered via oral gavage measured after 22 days of treatment (reference value: 2.5 g); format: functional
[2] = tested on: MV4-11; experiment: Induction of apoptosis in human MV4-11 cells assessed as cleaved caspase-3 level at 0.03 to 1 uM after 48 hrs by immunoblot analysis; format: functional, cell-based
[3] = molecular target: T1, Mast/stem cell growth factor receptor Kit (Homo sapiens, UniProt P10721); experiment: Inhibition of c-KIT (unknown origin) expressed in BaF3 cells assessed as inhibition of cell proliferation after 72 hrs by CelltiterGlo assay; format: cell-based
[4] = Tmax in Sprague-Dawley rat at 1 mg/kg, iv; format: ADME, organism-based; conditions: in vivo
[5] = Apparent volume of distribution in Sprague-Dawley rat at 1 mg/kg, iv; format: ADME, organism-based; conditions: in vivo, read-out: Vd(app)
[6] = Antiproliferative activity against human U2932 cells after 72 hrs by CelltiterGlo assay; format: functional; conditions: U2932, 72 h
[7] = tested on: MOLM-14; experiment: Induction of apoptosis in human MOLM14 cells assessed as cleaved PARP level at 0.03 to 1 uM after 24 hrs by immunoblot analysis; format: functional, cell-based
[8] = molecular target: Tyrosine-protein kinase Blk (Homo sapiens) (UniProt P51451); experiment: Inhibition of BLK (unknown origin) expressed in BaF3 cells assessed as inhibition of cell proliferation after 72 hrs by CelltiterGlo assay; format: cell-based
[9] = molecular target: Tyrosine-protein kinase HCK (Homo sapiens) (UniProt P08631); experiment: Inhibition of HCK (unknown origin) expressed in BaF3 cells assessed as inhibition of cell proliferation after 72 hrs by CelltiterGlo assay; format: cell-based
[10] = molecular target: Platelet-derived growth factor receptor beta (Homo sapiens) (UniProt P09619); experiment: Inhibition of PDGFRB (unknown origin) expressed in BaF3 cells assessed as inhibition of cell proliferation after 72 hrs by CelltiterGlo assay; format: cell-based
[11] = molecular target: Hepatocyte growth factor receptor (Homo sapiens) (UniProt P08581); experiment: Inhibition of MET (unknown origin) expressed in BaF3 cells assessed as inhibition of cell proliferation after 72 hrs by CelltiterGlo assay; format: cell-based
[12] = tested on: Mus musculus; experiment: Toxicity in nu/nu mouse xenografted with human MV4-11 cells assessed as body weight at 12.5 to 50 mg/kg/day administered via oral gavge; format: organism-based; conditions: in vivo
Summary of the method: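 Female nu/nu mice carried established MV4-11 xenografts. Daily oral gavage of 12.5, 25.0 or 50.0 mg/kg/d, or vehicle, began once tumors reached 200 to 400 mm3. Each group had 5 animals, and body weight was tracked over a 22-day treatment period. Data are given as mean ± SEM.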

[13] = tested on: MV4-11; experiment: Antitumor activity against human MV4-11 cells xenografted in nu/nu mouse assessed as tumor weight at 25 mg/kg/day administered via oral gavage measured after 22 days of treatment (reference value: 2.5 g); format: functional
[14] = molecular target: T1, Mast/stem cell growth factor receptor Kit; experiment: Inhibition of c-KIT (unknown origin) by ADP-Glo assay
Summary of the method: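 Biochemical activity assay in ADP-Glo format using purified c-KIT kinase protein. It was run to confirm the binding-panel findings.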

[15] = molecular target: Receptor-type tyrosine-protein kinase FLT3 (Homo sapiens) (UniProt P36888); conditions: MOLM-13, 0.03 to 3 uM
[16] = Antiproliferative activity against human U937 cells after 72 hrs by CelltiterGlo assay; format: functional; conditions: U-937, 72 h
[17] = Cmax in Sprague-Dawley rat at 10 mg/kg, po; format: ADME, organism-based; parameters: dose 10 mg/kg, route oral; conditions: in vivo
[18] = tested on: Receptor-type tyrosine-protein kinase FLT3 (Homo sapiens), P36888 [UNDEFINED MUTATION]; conditions: BaF3
[19] = molecular target: Tyrosine-protein kinase Lck (Homo sapiens) (UniProt P06239); experiment: Inhibition of LCK (unknown origin) assessed as remaining activity at 1 uM relative to control
Summary of the method: (§1)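 KinomeScan competition binding panel of 468 kinases, with the compound tested at 1 µM. Each kinase's result is reported as percent activity remaining relative to a DMSO control.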

[20] = AUC (0 to t) in Sprague-Dawley rat at 1 mg/kg, iv; format: ADME, organism-based; conditions: in vivo
[21] = AUC (0 to infinity) in Sprague-Dawley rat at 1 mg/kg, iv; format: ADME, organism-based; parameters: dose 1 mg/kg, route intravenous, time infinity; conditions: in vivo
[22] = Antiproliferative activity against human MOLM13 cells after 72 hrs by CelltiterGlo assay; format: functional; conditions: MOLM-13, 72 h
[23] = molecular target: Receptor-type tyrosine-protein kinase FLT3 (Homo sapiens) (UniProt P36888); conditions: MV4-11, 0.03 to 3 uM
[24] = molecular target: Tyrosine-protein kinase JAK1 (Homo sapiens) (UniProt P23458); experiment: Inhibition of JAK1 (unknown origin) expressed in BaF3 cells assessed as inhibition of cell proliferation after 72 hrs by CelltiterGlo assay; format: cell-based
[25] = Antiproliferative activity against human JVM2 cells after 72 hrs by CelltiterGlo assay; format: functional; conditions: JVM-2, 72 h
[26] = molecular target: Receptor-type tyrosine-protein kinase FLT3 (Homo sapiens) (UniProt P36888); conditions: MOLM-13, 0.03 to 3 uM; remark: listed apart in the source
[27] = tested on: MV4-11; experiment: Induction of apoptosis in human MV4-11 cells assessed as cleaved PARP level at 0.03 to 1 uM after 48 hrs by immunoblot analysis; format: functional, cell-based
[28] = molecular target: Epidermal growth factor receptor (Homo sapiens) (UniProt P00533); experiment: Inhibition of EGFR (unknown origin) expressed in BaF3 cells assessed as inhibition of cell proliferation after 72 hrs by CelltiterGlo assay; format: cell-based
[29] = molecular target: Tyrosine-protein kinase Srms (Homo sapiens) (UniProt Q9H3Y6); experiment: Inhibition of SRMS (unknown origin) assessed as remaining activity at 1 uM relative to control; summary of the method: as §1
[30] = Mean residence time (0 to infinity) in Sprague-Dawley rat at 1 mg/kg, iv; format: ADME, organism-based; conditions: in vivo
[31] = molecular target: Receptor-type tyrosine-protein kinase FLT3 (Homo sapiens) (UniProt P36888); conditions: MV4-11, 0.03 to 3 uM; remark: listed apart in the source
[32] = molecular target: Platelet-derived growth factor receptor beta (Homo sapiens) (UniProt P09619); experiment: Inhibition of PDGFRB (unknown origin) assessed as remaining activity at 1 uM relative to control
[33] = tested on: MV4-11; experiment: Antiproliferative activity against human MV4-11 cells after 72 hrs by CelltiterGlo assay; format: functional; conditions: MV4-11, 72 h
[34] = Clearance in Sprague-Dawley rat at 1 mg/kg, iv; format: ADME, organism-based; conditions: in vivo
[35] = Antiproliferative activity against human MOLM14 cells after 72 hrs by CelltiterGlo assay; format: functional; conditions: MOLM-14, 72 h
[36] = Oral bioavailability in Sprague-Dawley rat at 10 mg/kg; format: ADME, organism-based; conditions: in vivo
[37] = Cell cycle arrest in human MOLM14 cells assessed as accumulation at G0/G1 phase at 0.03 to 1 uM after 24 hrs by flow cytometry; format: functional, cell-based; conditions: MOLM-14
[38] = tested on: MOLM-13; experiment: Induction of apoptosis in human MOLM13 cells assessed as cleaved PARP level at 0.03 to 1 uM after 12 hrs by immunoblot analysis; format: functional, cell-based

Chain of Receptor-type tyrosine-protein kinase FLT3 (Homo sapiens) (P36888 whole entry): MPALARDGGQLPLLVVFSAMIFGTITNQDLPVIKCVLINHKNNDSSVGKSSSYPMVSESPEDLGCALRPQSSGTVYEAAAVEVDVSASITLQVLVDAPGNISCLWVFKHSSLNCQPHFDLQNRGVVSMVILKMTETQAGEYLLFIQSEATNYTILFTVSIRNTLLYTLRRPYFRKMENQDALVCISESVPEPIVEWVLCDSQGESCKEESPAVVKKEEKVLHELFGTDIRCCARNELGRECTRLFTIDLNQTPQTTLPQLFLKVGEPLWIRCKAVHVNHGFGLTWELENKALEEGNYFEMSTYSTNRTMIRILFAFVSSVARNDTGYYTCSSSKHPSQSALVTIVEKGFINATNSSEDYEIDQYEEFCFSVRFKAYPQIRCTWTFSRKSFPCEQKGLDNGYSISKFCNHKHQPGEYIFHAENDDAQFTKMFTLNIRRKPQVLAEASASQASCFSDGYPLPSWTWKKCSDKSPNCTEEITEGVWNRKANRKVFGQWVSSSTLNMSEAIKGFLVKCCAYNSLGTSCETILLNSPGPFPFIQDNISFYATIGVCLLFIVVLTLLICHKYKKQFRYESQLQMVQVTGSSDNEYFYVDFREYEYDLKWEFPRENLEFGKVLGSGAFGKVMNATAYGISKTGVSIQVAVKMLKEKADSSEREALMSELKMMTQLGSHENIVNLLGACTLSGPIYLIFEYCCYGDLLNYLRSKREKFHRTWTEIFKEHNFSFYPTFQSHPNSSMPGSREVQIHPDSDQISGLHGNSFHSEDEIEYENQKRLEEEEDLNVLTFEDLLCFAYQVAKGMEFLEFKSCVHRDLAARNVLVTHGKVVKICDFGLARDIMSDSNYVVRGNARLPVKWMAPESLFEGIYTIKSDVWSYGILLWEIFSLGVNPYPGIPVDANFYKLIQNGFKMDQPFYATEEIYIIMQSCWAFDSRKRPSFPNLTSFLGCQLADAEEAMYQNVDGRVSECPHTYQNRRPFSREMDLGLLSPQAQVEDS
Chain of Platelet-derived growth factor receptor beta (Homo sapiens) (P09619 whole entry): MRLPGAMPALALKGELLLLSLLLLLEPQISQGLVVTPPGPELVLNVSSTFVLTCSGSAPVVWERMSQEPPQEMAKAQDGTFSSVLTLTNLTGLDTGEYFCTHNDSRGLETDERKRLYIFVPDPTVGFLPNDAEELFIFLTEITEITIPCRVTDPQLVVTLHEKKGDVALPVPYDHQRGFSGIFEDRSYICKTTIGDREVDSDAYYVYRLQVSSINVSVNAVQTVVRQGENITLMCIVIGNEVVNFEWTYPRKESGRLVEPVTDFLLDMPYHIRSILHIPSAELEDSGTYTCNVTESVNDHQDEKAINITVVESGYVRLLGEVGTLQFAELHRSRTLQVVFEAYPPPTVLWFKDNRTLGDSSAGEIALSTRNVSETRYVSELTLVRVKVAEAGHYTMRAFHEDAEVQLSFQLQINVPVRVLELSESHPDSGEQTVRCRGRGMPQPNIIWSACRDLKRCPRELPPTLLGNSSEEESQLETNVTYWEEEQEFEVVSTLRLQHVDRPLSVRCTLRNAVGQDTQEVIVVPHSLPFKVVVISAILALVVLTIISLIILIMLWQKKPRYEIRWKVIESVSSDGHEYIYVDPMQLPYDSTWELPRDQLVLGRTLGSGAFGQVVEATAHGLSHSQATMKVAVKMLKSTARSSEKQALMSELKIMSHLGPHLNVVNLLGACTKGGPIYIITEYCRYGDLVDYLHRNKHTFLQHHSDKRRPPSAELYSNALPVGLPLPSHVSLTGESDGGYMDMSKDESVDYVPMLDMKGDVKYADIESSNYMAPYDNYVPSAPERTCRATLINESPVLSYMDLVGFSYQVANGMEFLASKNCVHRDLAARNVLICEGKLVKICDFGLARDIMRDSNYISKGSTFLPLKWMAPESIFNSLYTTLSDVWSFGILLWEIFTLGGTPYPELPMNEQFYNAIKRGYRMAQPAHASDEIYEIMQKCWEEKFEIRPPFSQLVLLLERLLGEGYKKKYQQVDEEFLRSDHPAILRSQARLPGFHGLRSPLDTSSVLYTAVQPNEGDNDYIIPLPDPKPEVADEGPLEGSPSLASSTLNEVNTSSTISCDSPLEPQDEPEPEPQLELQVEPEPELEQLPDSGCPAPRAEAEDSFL
T1 sequence (P10721 whole entry): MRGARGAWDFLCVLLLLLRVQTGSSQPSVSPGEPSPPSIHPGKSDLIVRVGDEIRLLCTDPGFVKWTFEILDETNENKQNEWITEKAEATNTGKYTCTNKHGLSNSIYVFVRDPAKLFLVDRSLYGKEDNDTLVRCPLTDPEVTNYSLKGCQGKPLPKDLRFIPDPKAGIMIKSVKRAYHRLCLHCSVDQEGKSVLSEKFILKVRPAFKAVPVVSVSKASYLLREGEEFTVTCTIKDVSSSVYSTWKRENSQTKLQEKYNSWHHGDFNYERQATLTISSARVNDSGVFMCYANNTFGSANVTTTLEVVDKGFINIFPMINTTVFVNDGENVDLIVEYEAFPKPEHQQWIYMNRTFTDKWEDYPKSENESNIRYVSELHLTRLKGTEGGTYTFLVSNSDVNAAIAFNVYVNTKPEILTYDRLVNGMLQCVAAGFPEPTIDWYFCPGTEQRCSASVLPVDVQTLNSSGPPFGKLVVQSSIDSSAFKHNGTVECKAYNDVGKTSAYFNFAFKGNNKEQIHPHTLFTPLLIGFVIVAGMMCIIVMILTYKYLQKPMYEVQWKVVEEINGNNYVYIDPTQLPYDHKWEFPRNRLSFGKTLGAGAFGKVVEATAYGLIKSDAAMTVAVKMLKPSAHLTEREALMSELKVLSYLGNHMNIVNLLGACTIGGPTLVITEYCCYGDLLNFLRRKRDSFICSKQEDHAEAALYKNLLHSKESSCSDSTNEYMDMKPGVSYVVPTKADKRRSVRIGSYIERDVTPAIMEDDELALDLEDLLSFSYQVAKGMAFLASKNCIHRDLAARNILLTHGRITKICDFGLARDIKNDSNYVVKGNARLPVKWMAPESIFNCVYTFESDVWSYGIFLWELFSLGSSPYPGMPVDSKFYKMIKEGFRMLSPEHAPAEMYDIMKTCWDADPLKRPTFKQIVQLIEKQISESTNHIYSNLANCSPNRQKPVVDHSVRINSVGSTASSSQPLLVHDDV
Chain of Receptor-type tyrosine-protein kinase FLT3 (Homo sapiens), P36888 [UNDEFINED MUTATION] (P36888 whole entry, looked up, change not shown): as the sequence (P36888 whole entry) above
Chain of Epidermal growth factor receptor (Homo sapiens) (P00533 whole entry): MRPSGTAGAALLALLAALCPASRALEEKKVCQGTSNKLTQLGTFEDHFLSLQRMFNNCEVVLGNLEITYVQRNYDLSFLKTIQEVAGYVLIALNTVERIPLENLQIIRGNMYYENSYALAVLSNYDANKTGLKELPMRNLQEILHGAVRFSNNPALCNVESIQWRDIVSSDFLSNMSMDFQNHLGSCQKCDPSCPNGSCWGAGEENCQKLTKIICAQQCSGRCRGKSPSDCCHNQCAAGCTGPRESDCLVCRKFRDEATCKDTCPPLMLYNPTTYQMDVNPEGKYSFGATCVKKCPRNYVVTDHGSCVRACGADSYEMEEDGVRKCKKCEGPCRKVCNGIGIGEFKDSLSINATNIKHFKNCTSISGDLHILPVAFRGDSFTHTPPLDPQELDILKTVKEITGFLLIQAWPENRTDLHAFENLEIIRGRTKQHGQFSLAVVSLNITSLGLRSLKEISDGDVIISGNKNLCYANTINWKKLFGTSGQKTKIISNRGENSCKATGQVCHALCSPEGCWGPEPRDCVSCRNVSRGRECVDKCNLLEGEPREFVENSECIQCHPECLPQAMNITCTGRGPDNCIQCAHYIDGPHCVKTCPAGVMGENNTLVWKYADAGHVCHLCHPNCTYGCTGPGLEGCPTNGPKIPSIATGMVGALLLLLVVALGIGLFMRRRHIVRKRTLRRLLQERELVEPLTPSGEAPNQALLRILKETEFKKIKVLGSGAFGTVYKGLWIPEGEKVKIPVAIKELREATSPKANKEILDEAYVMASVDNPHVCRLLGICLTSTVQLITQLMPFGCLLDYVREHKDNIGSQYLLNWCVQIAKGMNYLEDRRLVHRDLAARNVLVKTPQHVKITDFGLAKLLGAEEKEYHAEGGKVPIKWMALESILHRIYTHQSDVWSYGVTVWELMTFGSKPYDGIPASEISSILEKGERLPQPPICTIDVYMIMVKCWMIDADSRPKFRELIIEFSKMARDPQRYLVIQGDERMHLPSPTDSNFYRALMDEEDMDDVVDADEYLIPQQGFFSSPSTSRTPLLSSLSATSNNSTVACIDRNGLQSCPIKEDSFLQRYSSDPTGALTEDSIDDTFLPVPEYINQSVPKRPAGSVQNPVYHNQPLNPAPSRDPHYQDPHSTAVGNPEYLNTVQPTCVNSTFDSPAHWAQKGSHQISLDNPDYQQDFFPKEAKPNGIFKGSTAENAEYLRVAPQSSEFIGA
Chain of Tyrosine-protein kinase Lck (Homo sapiens) (P06239 2-509 limits assumed): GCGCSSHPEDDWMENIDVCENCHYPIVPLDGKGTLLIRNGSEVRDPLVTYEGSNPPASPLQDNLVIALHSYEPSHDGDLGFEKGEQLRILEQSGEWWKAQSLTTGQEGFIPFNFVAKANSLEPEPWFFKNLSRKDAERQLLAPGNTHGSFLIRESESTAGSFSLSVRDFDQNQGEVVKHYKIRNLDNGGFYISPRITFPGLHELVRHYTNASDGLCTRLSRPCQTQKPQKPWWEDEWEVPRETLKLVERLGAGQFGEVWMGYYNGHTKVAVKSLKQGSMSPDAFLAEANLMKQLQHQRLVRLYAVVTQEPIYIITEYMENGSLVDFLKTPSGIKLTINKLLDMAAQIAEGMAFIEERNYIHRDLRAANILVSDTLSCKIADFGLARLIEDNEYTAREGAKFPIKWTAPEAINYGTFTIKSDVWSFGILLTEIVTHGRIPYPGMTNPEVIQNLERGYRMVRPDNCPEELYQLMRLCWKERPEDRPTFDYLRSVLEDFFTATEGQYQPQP

For `CN(C)CC(=O)N1CCC[C@@H](n2nc(-c3ccc(Oc4ccccc4)cc3)c3c(N)ncnc32)C1`, the Activity [1] was 0.3 g, the Activity [2] was “Active” and the GI50 [3] was 1900 nM. For the same compound, the Tmax [4] was 1.2 min, the Vd [5] was 3.23 L/kg and the GI50 [6] was 1600 nM. For the same compound, the Activity [7] was “Active”, the GI50 [8] was 940 nM and the GI50 [9] was 880 nM. For the same compound, the GI50 [10] was 680 nM, the GI50 [11] was 2200 nM and the Activity [12] was “Non-toxic”. For the same compound, the Activity [13] was 0.94 g, the IC50 [14] was 559 nM and the inhibition [15] was “Active”. The GI50 [16] was 9.7 µM, the Cmax [17] was 458 ng/mL and the GI50 [18] was 170 nM. For the same compound, the Activity [19] was 0%, the AUC(0-t) [20] was 607 ng·h/mL and the AUC(0-inf) [21] was 619 ng·h/mL. The GI50 [22] was 21 nM, the inhibition [23] was “Active” and the GI50 [24] was 3.8 µM. The GI50 [25] was 2600 nM, the inhibition [26] was “Active” and the Activity [27] was “Active”. The GI50 [28] was 1800 nM, the Activity [29] was 0% and the MRT inf [30] was 1.15 h. The inhibition [31] was “Active”, the Activity [32] was 0.35% and the GI50 [33] was 22 nM. It also gave a clearance [34] of 26.9 mL/min/kg, a GI50 [35] of 42 nM and a bioavailability [36] of 30.4%. The Activity [37] was “Active” and the Activity [38] was “Active”.
